Experimental data published in ChEMBL document CHEMBL4396917, “Synthesis and biological evaluation of novel benzylidene-succinimide derivatives as noncytotoxic antiangiogenic inhibitors with anticolorectal cancer activity in vivo” (Eur J Med Chem, 2019).
Activity calls are given as the source filed them. The calls are words filed in the database; no cut-off is given here.

Tests used:
NCM460 = assay: Cytotoxicity against human NCM460 cells assessed as reduction in cell growth after 72 hrs by MTT assay; type: cell-based; details: NCM460, 72 h
HCT-116 = assay: Cytotoxicity against human HCT116 cells assessed as reduction in cell growth after 72 hrs by MTT assay; type: cell-based; details: HCT-116, 72 h
SW480 = assay: Cytotoxicity against human SW480 cells assessed as reduction in cell growth after 72 hrs by MTT assay; type: cell-based; details: SW480, 72 h
Chorioallantoic membrane [1] = assay: Antiangiogenic activity in Leghorn chicken fertilized egg chorioallantoic membrane at 10 nM/egg measured after 48 hrs by CAM assay; type: functional, tissue-based; details: Gallus gallus
Procedure, shortened: (§1)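 Fertile Leghorn eggs incubated at 37.8°C, 40% humidity; window opened on day 7; compound, sunitinib or 0.9% NaCl mixed with DMSO applied on filter paper onto CAM; 48 h incubation, methanol fixation, photography; nascent vessels counted.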

Chorioallantoic membrane [2] = assay: Antiangiogenic activity in Leghorn chicken fertilized egg chorioallantoic membrane measured after 48 hrs by CAM assay; type: functional, tissue-based; details: Gallus gallus; procedure, shortened: as §1
HUVEC [3] = assay: Antiangiogenic activity against VEGF-induced HUVEC assessed as inhibition of cell proliferation preincubated for 30 mins followed by VEGF addition measured after 24 hrs by MTT assay; type: functional, cell-based; details: Homo sapiens
Procedure, shortened: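 HUVECs seeded 24 h, starved 16 h in M200 with 2% FBS, pretreated 30 min with compound at 0.1, 1, 10, 20 or 40 μM, then stimulated with VEGF (25 ng/mL) for 24 h; viability read by MTT; IC50 determined.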

HUVEC [4] = assay: Antiangiogenic activity against HUVEC assessed as inhibition of cell proliferation measured […] by MTT assay; type: functional, cell-based; details: Homo sapiens, 0.5 h
Mus musculus = assay: Antiangiogenic activity in Matrigel plug angiogenic Balb/c mouse model assessed as impaired vascularization by measuring loss of red colour in VEGF-supplemented matrigel at 20 to 60 mg/kg, sc measured after 15 days; type: functional, organism-based
Procedure, shortened: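 Balb/c nude mice (6–8 weeks), three groups, injected subcutaneously with 400 μL Matrigel alone or with VEGF (250 ng/mL) and/or compound; after 15 days plugs removed, weighed and photographed.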

SMILES	IC50 (NCM460)	IC50 (HCT-116)	IC50 (SW480)	Activity (Chorioallantoic membrane [1])	Activity (Chorioallantoic membrane [2])	IC50 (HUVEC [3])	IC50 (HUVEC [4])	Activity (Mus musculus)
Cc1ccc(N2C(=O)C/C(=C\c3cccc(C(=O)Nc4cccc(F)c4)c3)C2=O)cc1	> 100 µM	> 100 µM	96.9 µM					
O=C(Nc1ccccc1)c1cccc(/C=C2\CC(=O)N(c3ccccc3)C2=O)c1	> 100 µM	> 100 µM	> 100 µM					
O=C(Nc1cccc(F)c1)c1cccc(/C=C2\CC(=O)N(c3ccccc3)C2=O)c1	> 100 µM	> 100 µM	> 100 µM					
O=C(Nc1ccc(Cl)cc1)c1cccc(/C=C2\CC(=O)N(Cc3ccccc3)C2=O)c1	> 100 µM	> 100 µM	> 100 µM					
CCCCNC(=O)c1cccc(/C=C2\CC(=O)N(Cc3ccccc3)C2=O)c1	> 100 µM	95 µM	> 100 µM					
Cc1ccc(N2C(=O)C/C(=C\c3cccc(C(=O)Nc4ccc(Cl)cc4)c3)C2=O)cc1	> 100 µM	> 100 µM	> 100 µM					
CCCCCN1C(=O)C/C(=C\c2cccc(C(=O)Nc3ccc(OC)cc3)c2)C1=O	> 100 µM	> 100 µM	> 100 µM					
O=C(Nc1ccc(OC(F)F)cc1)c1cccc(/C=C2\CC(=O)N(c3ccccc3)C2=O)c1	> 100 µM	> 100 µM	> 100 µM					
CCc1cccc(NC(=O)c2cccc(/C=C3\CC(=O)N(c4ccc(C)cc4)C3=O)c2)c1	> 100 µM	41.5 µM	65.3 µM					
Cc1cccc(NC(=O)c2cccc(/C=C3\CC(=O)N(c4ccccc4)C3=O)c2)c1	> 100 µM	> 100 µM	> 100 µM					
O=C(c1cccc(/C=C2\CC(=O)N(c3ccccc3)C2=O)c1)N1CCOCC1	> 100 µM	> 100 µM	> 100 µM	Active				
COc1ccc(NC(=O)c2cccc(/C=C3\CC(=O)N(c4ccccc4)C3=O)c2)cc1	> 100 µM	> 100 µM	> 100 µM	Active				
O=C(Nc1ccc(F)cc1)c1cccc(/C=C2\CC(=O)N(c3ccccc3)C2=O)c1	> 100 µM	> 100 µM	> 100 µM					
CCc1ccc(NC(=O)c2cccc(/C=C3\CC(=O)N(c4ccccc4)C3=O)c2)cc1	> 100 µM	> 100 µM	> 100 µM					
CCCCN1C(=O)C/C(=C\c2cccc(C(=O)Nc3cccc(CC)c3)c2)C1=O	> 100 µM	75.3 µM	83.2 µM					
COc1ccc(NC(=O)c2cccc(/C=C3\CC(=O)N(c4ccccc4)C3=O)c2)c(C)c1	> 100 µM	> 100 µM	> 100 µM					

SMILES	IC50 (NCM460)	IC50 (HCT-116)	IC50 (SW480)	Activity (Chorioallantoic membrane [1])	Activity (Chorioallantoic membrane [2])	IC50 (HUVEC [3])	IC50 (HUVEC [4])	Activity (Mus musculus)
O=C(NC1CCCCC1)c1cccc(/C=C2\CC(=O)N(c3ccccc3)C2=O)c1	> 100 µM	> 100 µM	> 100 µM	Active				
CCN(CC)CCNC(=O)c1c(C)[nH]c(/C=C2\C(=O)Nc3ccc(F)cc32)c1C [SUNITINIB]					Active	3.63 µM	6.46 µM	
CCOc1ccc(NC(=O)c2cccc(/C=C3\CC(=O)N(c4ccccc4)C3=O)c2)cc1	> 100 µM	84.8 µM	91.5 µM					
O=C(Nc1ccc(Cl)cc1)c1cccc(/C=C2\CC(=O)N(c3ccccc3)C2=O)c1	> 100 µM	> 100 µM	> 100 µM	Active				
COc1ccc(NC(=O)c2cccc(CC3CC(=O)N(c4ccc(C)cc4)C3=O)c2)cc1 (stereo not given)	> 100 µM	> 100 µM	> 100 µM					Active
Cc1ccc(NC(=O)c2cccc(/C=C3\CC(=O)N(c4ccccc4)C3=O)c2)cc1C	> 100 µM	> 100 µM	> 100 µM					
CCc1cccc(NC(=O)c2cccc(/C=C3\CC(=O)N(Cc4ccccc4)C3=O)c2)c1	> 100 µM	80.6 µM	91.5 µM					
CCc1cccc(NC(=O)c2cccc(/C=C3\CC(=O)N(c4ccccc4)C3=O)c2)c1	> 100 µM	81.2 µM	88.6 µM					
CSc1cccc(NC(=O)c2cccc(/C=C3\CC(=O)N(c4ccccc4)C3=O)c2)c1	> 100 µM	65.2 µM	74.3 µM					
COc1ccc(OC)c(NC(=O)c2cccc(/C=C3\CC(=O)N(c4ccccc4)C3=O)c2)c1	> 100 µM	> 100 µM	> 100 µM					
COc1cc(NC(=O)c2cccc(/C=C3\CC(=O)N(c4ccccc4)C3=O)c2)cc(OC)c1OC	> 100 µM	> 100 µM	> 100 µM					
O=C(NCc1ccccc1)c1cccc(/C=C2\CC(=O)N(c3ccccc3)C2=O)c1	> 100 µM	> 100 µM	> 100 µM	Active				
Cc1ccc(NC(=O)c2cccc(/C=C3\CC(=O)N(c4ccccc4)C3=O)c2)cc1	> 100 µM	> 100 µM	> 100 µM					
O=C(c1cccc(/C=C2\CC(=O)N(c3ccccc3)C2=O)c1)N1CCCC1	> 100 µM	> 100 µM	> 100 µM	Active				
CCOc1ccc(NC(=O)c2cccc(/C=C3\CC(=O)N(Cc4ccccc4)C3=O)c2)cc1	> 100 µM	41.7 µM	73.2 µM					
